A short description of the data set: Toxicity liver stage against HepG2, at 10uM. The note with it: human, HepG2-A16-CD81EGFP cells; read-out: INHIBITION
Format: cell-based. Also on record: test concentration 10 uM, cell line HepG2-A16-CD81EGFP. A digest of the protocol: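 Uninfected HepG2-A16-CD81EGFP cells, 3 × 10^3 per well, 1536-well, plated on prespotted compound at 10 μM final, parasite-free screening media added to match infected plates; puromycin 10 μM positive, DMSO 0.5% negative; run in parallel with 48 h PbLuc assay at 37 °C, 5% CO2; viability by CellTiter-Glo luminescence, normalized to controls.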
As to `Fc1ccc(CN2CCOC[C@H](Oc3cccnc3)C2)cc1`, the cytotoxicity at 10 µM worked out at 7.35%.

As to `COCC(=O)N1CCN(C(C)=O)C[C@@H]1C(=O)OC`, the cytotoxicity at 10 µM came out at 2.43%.

As for `O=C(O)CCn1ccc(=O)c2cc(F)ccc21`, the cytotoxicity at 10 µM is 1.09%.

As for `CCCNC(=O)CSc1nnc2[nH]c(=O)c3c(n12)CCCC3`, the cytotoxicity at 10 µM was -83.3%.

In the case of `CCOc1ccc(S(=O)(=O)NCCCc2ccc(N(C)C)cc2)cc1C`, the cytotoxicity at 10 µM amounted to 0.279%.

Take `O=C(Nc1cccc(OC(F)F)c1)C1CN(S(=O)(=O)C2CC2)C1`: the cytotoxicity at 10 µM came to 0.696%.

For `O=S(=O)(NCCC(O)c1cccs1)c1c(F)cccc1F` (stereo not given), the cytotoxicity at 10 µM was -0.00815%.

As for `CN(C)C(=O)c1ccc2ccc(N3CCN(CC4CC4)CC3)n2c1`, the cytotoxicity at 10 µM was 4.14%.

In the case of `CN(C)C(=O)c1cc2c(nc1NCC1CC1)CCN(CC1CC1)CC2`, the cytotoxicity at 10 µM was 7.54%.

As for `O=C(COc1coc(CN2CCCCC2)cc1=O)c1ccc(Cl)cc1`, the cytotoxicity at 10 µM came to 3.13%.

With `CCN(Cc1c(C)nn(CC)c1C)S(=O)(=O)c1cnn(C)c1C`, the cytotoxicity at 10 µM was 9.65%.

For `CN(C)S(=O)(=O)N1CCCCCC1c1cc(-c2ccc(F)cc2)no1` (stereo not given), the cytotoxicity at 10 µM was 10.6%.

With `COc1ccccc1CN1CCC(c2nccc(C)n2)C1` (stereo not given), the cytotoxicity at 10 µM is 3.44%.

With `COc1ccc(CN2CC[C@H](NC(C)=O)[C@@H](O)CC2)c(F)c1`, the cytotoxicity at 10 µM is -11.1%.

Regarding `CC(=O)N1CCCC1c1cccc(Cc2ccccc2Cl)n1` (stereo not given), the cytotoxicity at 10 µM turned out to be 1.58%.

For the compound `CC(C)n1ccnc1CN1CCOC(C)(C(=O)N2CCOCC2)C1` (stereo not given), the cytotoxicity at 10 µM is -8.58%.

Turning to `Oc1nc(N2CCOCC2)nc2c1CCN(Cc1ccc(F)cc1)CC2`, the cytotoxicity at 10 µM was -4.14%.

In the case of `O=C(N[C@@H]1CCC[C@@H](n2ccnc2)[C@@H]1O)c1ccc2c(c1)CCCC2`, the cytotoxicity at 10 µM is -11.3%.

Take `CS(=O)(=O)N1Cc2ccccc2CC2(CCN(Cc3ccncc3)C2)C1` (stereo not given): the cytotoxicity at 10 µM stood at 4.59%.

In the case of `O=C(NCC1CCS(=O)(=O)C1)N(Cc1ccco1)C1CC1` (stereo not given), the cytotoxicity at 10 µM is -136%.

`COCCN(Cc1ccccn1)C(=O)Nc1cccnc1N1CCCC1`: the cytotoxicity at 10 µM was found to be 4.03%.

In the case of `COc1ccc(OC)c(CCNC(=O)CCC2CCCO2)c1` (stereo not given), the cytotoxicity at 10 µM amounted to 2.34%.

With `O=C(CN1CCCC1COc1ccccc1)NCc1ccccn1` (stereo not given), the cytotoxicity at 10 µM is -0.764%.

Regarding `CCC1(CNC(=O)NC(c2nnc3n2CCC3)C(C)C)CCC1` (stereo not given), the cytotoxicity at 10 µM is 0.864%.

Turning to `Cc1cc(F)ccc1-n1cc(O)c(C(N)=O)n1`, the cytotoxicity at 10 µM is -9.55%.

For `CCC(CC)n1ncc(C(=O)NS(=O)(=O)c2ccsc2)c1C`, the cytotoxicity at 10 µM is -3.01%.

As for `Cc1nccn1-c1ccc(CNC(=O)c2ccc(O)nc2)cn1`, the cytotoxicity at 10 µM came to 1.75%.

In the case of `O=C(NCCc1nnc2n1CCC2)N1CCC2(CCCCC2)C1`, the cytotoxicity at 10 µM is 14.7%.

With `COCCNC(=O)[C@H]1CO[C@H]2CCN(Cc3cccs3)C[C@H]2C1`, the cytotoxicity at 10 µM was -108%.

`COc1cc(-c2cc(=O)[nH]cn2)cc(OC)c1OC`: the cytotoxicity at 10 µM is -12.5%.

As to `O=C(CNCc1ccccc1Cn1cccn1)Nc1cnccn1`, the cytotoxicity at 10 µM stood at 8.11%.

In the case of `Cc1nc(CC(=O)N2CCCC2c2nc(-c3ccccc3)no2)cs1` (stereo not given), the cytotoxicity at 10 µM amounted to 7.01%.

For `Cc1cccc(CN2CCN(C(=O)N(C)C)[C@@H]3CS(=O)(=O)C[C@@H]32)n1`, the cytotoxicity at 10 µM was 0.00559%.

With `CCc1oc(C(=O)N(C)Cc2ccncc2)cc1CN(CC)CC`, the cytotoxicity at 10 µM was -1.81%.

As to `Cn1cc(CN(CC2(O)CCNC2)C2CCCCC2)cn1` (stereo not given), the cytotoxicity at 10 µM was 17.8%.

For the compound `CC(C)c1nc(CCN(C)c2nccc(N3CCCC(O)C3)n2)no1` (stereo not given), the cytotoxicity at 10 µM is -12%.

As for `CSCCCN1CC[C@@]2(O)CCN(c3ncccn3)C[C@H]2C1`, the cytotoxicity at 10 µM is -4.53%.

Consider `NCc1cn(CC2CCCN(C(=O)NCCc3ccc(F)cc3)C2)nn1` (stereo not given), for which the cytotoxicity at 10 µM was found to be 17.2%.

Take `CCn1c(C2CCCNC2)nn(Cc2ccc(C(=O)NC)o2)c1=O` (stereo not given): the cytotoxicity at 10 µM worked out at 8.25%.

As to `Cc1nccn1-c1ccc(N2CCC(NC(C)CC(C)C)CC2)cc1` (stereo not given), the cytotoxicity at 10 µM came out at 1.71%.

For the compound `COc1cccc2c1OCCCN(c1nc3c(c(=O)[nH]1)CCNCC3)C2`, the cytotoxicity at 10 µM is -5.24%.

On to `CCNc1ncc(C(=O)NCc2ccc(F)c(C(F)(F)F)c2)cn1`, for which the cytotoxicity at 10 µM is -5.96%.

In the case of `CCc1ccccc1OC1CN(C(=O)c2ccsc2)C1`, the cytotoxicity at 10 µM amounted to 7.46%.

Turning to `COc1ccc(-c2n[nH]cc2CN(C)CCC2CCOCC2)cc1F`, the cytotoxicity at 10 µM is -6.57%.

Consider `CCN(CC)S(=O)(=O)c1ccc(NC(=O)C(C)(C)C)cc1`, for which the cytotoxicity at 10 µM amounted to 9.22%.

In the case of `COCc1nc(CNC2CCSC2)no1` (stereo not given), the cytotoxicity at 10 µM is -1.37%.

Take `C=Cc1cccc(CN2CCCn3nc(CNS(C)(=O)=O)cc3C2)c1`: the cytotoxicity at 10 µM worked out at 3.15%.

On to `c1csc(CN2CCCN(c3ncnc4[nH]ccc34)CC2)c1`, for which the cytotoxicity at 10 µM turned out to be 5.51%.

Consider `Cc1ccc(N2CCN(C(=O)CCc3n[nH]c(C)c3C)CC2=O)cc1`, for which the cytotoxicity at 10 µM is 4.78%.

In the case of `O=C1NCC2(CCCN(C(=O)c3ccc4c(c3)CCCO4)CC2)O1` (stereo not given), the cytotoxicity at 10 µM is -19.7%.

Consider `CCNC(=O)CCN1CCC(c2cc(N3CCOCC3)nc(C)n2)CC1`, for which the cytotoxicity at 10 µM was -10.8%.

As for `Cc1ccc2c(c1)c(CNC(=O)C1CC(=O)N(C3CCCC3)C1)nn2C` (stereo not given), the cytotoxicity at 10 µM is -19.9%.

Consider `Cc1cc(C)n(CC(=O)N(C)Cc2csc(-c3cccs3)n2)c(=O)n1`, for which the cytotoxicity at 10 µM turned out to be 32.2%.

Take `COc1cccc(N2CCN(Cc3ccc(NC(C)=O)cc3)CC2=O)c1`: the cytotoxicity at 10 µM was -15.4%.

Consider `CCOCn1cc(NC(=O)C2CCN(S(C)(=O)=O)CC2)cn1`, for which the cytotoxicity at 10 µM is -10.7%.

Turning to `CC(C)n1cc(CN2CCCN(C(=O)C(C)n3cccn3)CC2)cn1` (stereo not given), the cytotoxicity at 10 µM was -17.9%.

For the compound `Cc1nn(C)c(Cl)c1C1CCCN1C(=O)c1ccncc1` (stereo not given), the cytotoxicity at 10 µM was -11.2%.

Regarding `CN1CCN(c2cc(CNC(=O)c3ccc(Cl)o3)ccn2)CC1`, the cytotoxicity at 10 µM was -9.69%.

For the compound `CN(C)c1ccc(C(=O)N2CCCC(n3cccn3)C2)cn1` (stereo not given), the cytotoxicity at 10 µM was -11.5%.

On to `Cc1cnc(CNC(=O)N(CCCO)C2CCc3ccccc32)s1` (stereo not given), for which the cytotoxicity at 10 µM was -17.2%.

Regarding `CCCOc1cc(C)ccc1NC(=O)N(C)Cc1cnn(C)c1`, the cytotoxicity at 10 µM is -11.1%.

With `NC(=O)N1CCC(C(=O)NCc2nncn2-c2ccccc2)CC1`, the cytotoxicity at 10 µM is -18.7%.

On to `Cc1nc(C)n(C2CCCN(C(=O)c3ncoc3C(C)C)C2)n1` (stereo not given), for which the cytotoxicity at 10 µM was -17%.

With `Cc1cccc(CN2C(=O)C[C@H]3[C@@H]2CCN3Cc2ccccn2)n1`, the cytotoxicity at 10 µM is 6.97%.

For `CCN1CCC2(CCN(Cc3ccc(OC)cc3)CC2)C1=O`, the cytotoxicity at 10 µM was -0.0368%.

Regarding `Cn1nccc1-c1nnn2c1COC(CNCc1nccs1)C2` (stereo not given), the cytotoxicity at 10 µM is -1.07%.

Consider `CN(C[C@@H]1CCC[C@@H]2CN(c3ncccn3)C[C@@H]21)C1CC1`, for which the cytotoxicity at 10 µM was determined as 5.18%.

As to `CC(=O)N1CC(=O)N(c2ccccc2)CC12CCN(Cc1ccoc1)C2` (stereo not given), the cytotoxicity at 10 µM was -1.51%.

On to `CC(C)NCC1(COc2ccccc2)C[C@@H](O)[C@@H](O)C1` (stereo not given in full), for which the cytotoxicity at 10 µM stood at 0.67%.

With `CC(=O)N1C[C@H]2CC[C@@H](C1)N(S(=O)(=O)c1ccc(C#N)cc1Cl)C2`, the cytotoxicity at 10 µM came out at 1.33%.

For the origin of these results see ChEMBL document CHEMBL4513216, “Probing the Open Global Health Chemical Diversity Library for Multistage-Active Starting Points for Next-Generation Antimalarials” (ACS Infect Dis, 2020).
